In ChEMBL document CHEMBL1821704, “Diarylheptanoids from Curcuma kwangsiensis and their inhibitory activity on nitric oxide production in lipopolysaccharide-activated macrophages” (Bioorg Med Chem Lett, 2011):

How the values were obtained:
RAW264.7 [1] = assay: Cytotoxicity against mouse RAW264.7 cells at 100 uM after 24 hrs by MTT assay; format: cell-based; details: raw264.7, 24 h
RAW264.7 [2] = assay: Inhibition of LPS-induced nitric oxide production in mouse RAW264.7 cells after 24 hrs by Griess reaction based spectrophotometry; format: functional, cell-based; details: RAW264.7, 24 h
Method in brief: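 Cells plated at 1 × 10⁵ cells/well and stimulated with LPS, with or without compound, for 24 h at 37 °C. Nitrite was read at 550 nm against a sodium nitrite standard curve. Triplicate wells; mean SD of three independent experiments.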

| IC50 (RAW264.7 [2]) [µM] | Structure (SMILES) | Activity (RAW264.7 [1]) |
| --- | --- | --- |
| 25.8 | COc1cc(CC[C@@H](O)C[C@H](O)CCc2ccc(O)c(O)c2)ccc1O | Non-toxic |
| 9.52 | CC(=O)O[C@@H](CCc1ccc(O)c(O)c1)C[C@@H](O)CCc1ccc(O)cc1 | Toxic |
| 10.7 | CC(=O)O[C@H](CCc1ccc(O)cc1)C[C@@H](CCc1ccc(O)c(O)c1)OC(C)=O | Non-toxic |
| 37.5 | COc1cc(CCC(=O)C[C@@H](O)CCc2ccc(O)cc2)ccc1O | Non-toxic |
| 32 | CC(=O)O[C@H](CCc1ccc(O)cc1)C[C@H](O)CCc1ccc(O)cc1 | Non-toxic |
| 7.98 | CC(=O)O[C@H](CCc1ccc(O)c(O)c1)C[C@@H](CCc1ccc(O)c(O)c1)OC(C)=O | Toxic |
| 75.7 | O=C(CCc1ccc(O)cc1)C[C@@H](O)CCc1ccccc1 | Non-toxic |
| > 100 | Oc1ccc(CC[C@@H](O)C[C@H](O)CCc2ccc(O)cc2)cc1 [(+)-HANNOKINOL] | Non-toxic |
| 2.41 | COc1cc(CC[C@@H](O)C[C@@H](O)CCc2ccc(O)cc2)cc(O)c1O (relative stereo) | Toxic |
| 9.52 | CC(=O)O[C@H](CCc1ccc(O)c(O)c1)C[C@H](O)CCc1ccc(O)cc1 | Toxic |
| 35.5 | CC(=O)O[C@H](CCc1ccc(O)c(O)c1)C[C@H](O)CCc1ccc(O)c(O)c1 | Toxic |

Second part, the compound before the results:

| Structure (SMILES) | IC50 (RAW264.7 [2]) [µM] | Activity (RAW264.7 [1]) |
| --- | --- | --- |
| COc1ccc2c(c1)c(CC(=O)O)c(C)n2C(=O)c1ccc(Cl)cc1 [INDOMETHACIN] | – | Non-toxic |
| Oc1ccc(CC[C@H](O)C[C@H](O)CCc2ccc(O)c(O)c2)cc1 (relative stereo) | 3.13 | Toxic |
| C[C@]12CCC(=O)C=C1CC[C@@H]1[C@@H]2[C@@H](O)C[C@@]2(C)[C@H]1CC[C@]2(O)C(=O)CO [HYDROCORTISONE] | – | Non-toxic |
| O=C(CCc1ccc(O)cc1)C[C@@H](O)CCc1ccc(O)c(O)c1 | 82.8 | Non-toxic |
| Oc1ccc(CC[C@@H](O)C[C@H](O)CCc2ccc(O)c(O)c2)cc1 | 11.5 | Non-toxic |
| COc1cc(CC[C@@H](O)C[C@@H](O)CCc2ccc(O)cc2)ccc1O (relative stereo) | 2.81 | Non-toxic |
| COc1cc(CCC(=O)C[C@@H](O)CCc2ccc(O)c(O)c2)ccc1O | 9.37 | Toxic |
| Oc1ccc(CC[C@@H](O)C[C@@H](O)CCc2ccc(O)cc2)cc1 | > 100 | Non-toxic |
